According to ChEMBL document CHEMBL2169772, “Discovery of (2S)-1-[4-(2-{6-amino-8-[(6-bromo-1,3-benzodioxol-5-yl)sulfanyl]-9H-purin-9-yl}ethyl)piperidin-1-yl]-2-hydroxypropan-1-one (MPC-3100), a purine-based Hsp90 inhibitor” (J Med Chem, 2012):

Key:
Liver microsomes = assay: (§1) Metabolic stability in human liver microsomes assessed as percent of residual drug in presence of NADPH incubated for 40 mins by LC-ESI-MS/MS method; format: ADME, Microsome; conditions: microsomes, 40 min
Summary of the method: (§2)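 Test article incubated in duplicate with human liver microsomes (0.5 mg/mL protein) in 100 mM potassium phosphate pH 7.4. Started with 1 mM NADPH. Stopped with acetonitrile at 0, 10, 20 and 40 min. LC-MS/MS peak area at 40 min reported as percent of 0 min. No-NADPH control incubated for 40 min.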

Mus musculus [1] = assay: Inhibition of HSP90 in mouse liver assessed as induction of HSP70 mRNA expression at 100 mg/kg, po after 6 hrs relative to control; format: functional
[2] = AUC in Swiss nude mouse at 100 mg/kg, po by LC-ESI-MS/MS method; format: ADME, organism-based; set-up: dose 100 mg/kg, route oral; conditions: plasma
Summary of the method: (§3)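 Single oral gavage in mice, vehicle 40% Captisol in phosphate buffer. EDTA plasma from cardiac puncture. Acetonitrile precipitation with internal standard, then LC-ESI-MS/MS quantitation against a 10–10 000 ng/mL standard curve. Cmax and AUC by noncompartmental analysis.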

[3] = Cmax in Swiss nude mouse at 100 mg/kg, po by LC-ESI-MS/MS method; format: ADME, organism-based; set-up: dose 100 mg/kg, route oral; conditions: in vivo; summary of the method: as §3
[4] = Oral bioavailability in Swiss nude mouse at 10 mg/kg by LC-ESI-MS/MS method; format: ADME, organism-based; conditions: in vivo
Summary of the method: (§4)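 Mice dosed by oral gavage, vehicle DMA/PEG300/EtOH/H2O (3/40/12/45, v/v/v/v). Blood drawn by cardiac puncture into EDTA plasma. Three or five animals per time point. Plasma precipitated with acetonitrile plus internal standard. Quantified by LC-ESI-MS/MS against a 10–10 000 ng/mL standard curve with QC samples. Noncompartmental analysis.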

[5] = AUC in Swiss nude mouse at 10 mg/kg, po by LC-ESI-MS/MS method; format: ADME, organism-based; set-up: dose 10 mg/kg, route oral; conditions: plasma; summary of the method: as §4
[6] = Cmax in Swiss nude mouse at 10 mg/kg, po by LC-ESI-MS/MS method; format: ADME, organism-based; set-up: dose 10 mg/kg, route oral; conditions: in vivo; summary of the method: as §4
[7] = Tmax in Swiss nude mouse at 10 mg/kg, po by LC-ESI-MS/MS method; format: ADME, organism-based; set-up: dose 10 mg/kg, route oral; conditions: in vivo; summary of the method: as §4
[8] = AUC in Swiss nude mouse at 2.5 mg/kg, iv by LC-ESI-MS/MS method; format: ADME, organism-based; set-up: dose 2.5 mg/kg, route intravenous; conditions: plasma
Summary of the method: (§5)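 Intravenous dose in mice, vehicle DMA/PEG300/EtOH/H2O 3/40/12/45. Sampling at 5, 15, 30, 60, 120, 240, 480 and 720 min, three or five animals per time point. Cardiac-puncture EDTA plasma. Acetonitrile protein precipitation with internal standard, then LC-ESI-MS/MS (10–10 000 ng/mL curve). Parameters by noncompartmental fit.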

[9] = Half life in Swiss nude mouse at 2.5 mg/kg, iv by LC-ESI-MS/MS method; format: ADME, organism-based; set-up: dose 2.5 mg/kg, route intravenous; conditions: in vivo; summary of the method: as §5
[10] = Volume of distribution in Swiss nude mouse at 2.5 mg/kg, iv by LC-ESI-MS/MS method; format: ADME, organism-based; set-up: dose 2.5 mg/kg, route intravenous; conditions: in vivo; summary of the method: as §5
Mus musculus [11] = assay: Hepatic clearance in Swiss nude mouse at 2.5 mg/kg, iv by LC-ESI-MS/MS method; format: ADME, organism-based, Liver; set-up: dose 2.5 mg/kg, route intravenous; conditions: in vivo; summary of the method: as §5
[12] = as §1; format: ADME, Microsome; conditions: liver microsomes, read-out: Stability; summary of the method: as §2
[13] = Cytotoxicity against human NCI-ADR-RES cells overexpressing P-gp 1 assessed as inhibition of tumor growth incubated for 72 hrs by luminometry; format: functional, cell-based
Summary of the method: (§6)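 Cells seeded at 5000 per well in DMEM with 10% serum and left overnight. Compound added from DMSO dilutions (0.4% DMSO final) for 72 h. After 5 min at room temperature, ATPLite two-step lysis and substrate added, 5 min incubation, then luminescence read. Values are the mean of at least two experiments.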

HCT-116 [14] = assay: Cytotoxicity against human HCT116 cells assessed as inhibition of tumor growth incubated for 72 hrs by luminometry; format: functional, cell-based; conditions: HCT-116, 72 h; summary of the method: as §6
Heat shock protein HSP90 [15] = target: T1, Heat shock protein HSP90 (Homo sapiens, UniProt P07900+P08238); assay: Inhibition of human HSP90 using BODIPY labelled geldanamycin as substrate by fluorescence polarization assay; format: protein assay
Heat shock protein HSP90 [16] = target: T1, Heat shock protein HSP90; assay: Inhibition of human HSP90 in HCT116 cells expressing Her2 gene assessed as degradation of Her2 after 4 hrs by luciferase reporter gene assay; format: cell-based; conditions: hct-116
Summary of the method: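 HCT116 cells stably transfected with Her2 kinase domain (aa 641–975) fused to firefly luciferase. Seeded at 10 000 per well in DMEM with 10% serum and left overnight. Compound added from DMSO (0.4% final) for 4 h. Steady-Glo added at room temperature for 5 min, then luminescence read.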

[17] = Oral bioavailability in Swiss nude mouse at 100 mg/kg administered using captisol and phosphate buffer system formulation by LC-ESI-MS/MS method; conditions: in vivo
[18] = Solubility of compound in phosphate buffer at pH 7.4; format: physicochemical
HCT-116 [19] = assay: Ratio of IC50 for human NCI-ADR-RES cells overexpressing P-gp1 to IC50 for human HCT116 cells; format: functional
[20] = Lipophilicity, log P of the compound; format: physicochemical; conditions: octanol/water

Compound | fold change (FC) (Mus musculus [1]) | AUC [2] [ng·h/mL] | Cmax [3] [ng/mL] | bioavailability [4] [%] | AUC [5] [ng·h/mL] | Cmax [6] [ng/mL] | Tmax [7] [min] | AUC [8] [ng·h/mL] | half-life [9] [min] | Vd [10] [L/kg] | CLH (Mus musculus [11]) [mL/min/kg] | remaining at 40 min [12] [%] | IC50 [13] [nM] | IC50 (HCT-116 [14]) [nM] | IC50 (Heat shock protein HSP90 [15]) [nM] | IC50 (Heat shock protein HSP90 [16]) [nM] | bioavailability [17] [%] | other results
CN1[C@@H]2CC[C@H]1CC(CCn1c(Sc3cc4c(cc3Br)OCO4)nc3c(N)ncnc31)C2 (some centres not stated) | – | – | – | – | – | – | – | – | – | – | – | – | – | – | – | – | – | Stability (Liver microsomes): Unstable
C[C@@H](O)C(=O)N1CCC(CCn2c(Sc3cc4c(cc3Br)OCCO4)nc3c(N)ncnc32)CC1 | 3.8 | 32600 | 9300 | 32 | 1960 | 1180 | 60 | 1530 | 36 | 1.35 | 27.32 | 35 | 9800 | 920 | 110 | 69 | > 50 | –
Nc1ncnc2c1nc(Sc1cc3c(cc1Br)OCO3)n2CCC1C[C@H]2CC[C@@H](C1)O2 (some centres not stated) | – | – | – | – | – | – | – | – | – | – | – | – | – | – | – | – | – | Stability (Liver microsomes): Unstable
Nc1ncnc2c1nc(Sc1cc3c(cc1Br)OCCO3)n2CCC1CCN(C=O)CC1 | 2.3 | 38000 | 8540 | 30 | 1180 | 312 | 60 | 967 | 16.8 | 1.05 | 43.08 | 42 | 2100 | 670 | 60 | 49 | > 50 | –
Nc1ncnc2c1nc(Sc1cc3c(cc1Br)OCCO3)n2CCC1CCN(C(=O)CO)CC1 | 1.7 | 18200 | 7530 | 34 | 702 | 55 | 15 | 517 | 51 | 5.93 | 80.55 | 45 | 10000 | 820 | 90 | 40 | > 50 | –
C[C@H](O)C(=O)N1CCC(CCn2c(Sc3cc4c(cc3Br)OCCO4)nc3c(N)ncnc32)CC1 | 3.2 | 40400 | 11600 | 20 | 1190 | 564 | 30 | 1460 | 25.8 | 1.07 | 28.53 | 45 | 6500 | 470 | 150 | 74 | > 50 | –
Nc1ncnc2c1nc(Sc1cc3occc3cc1Br)n2CCC1CCN(C=O)CC1 | – | – | – | 131 | 4610 | 2230 | 30 | 880 | 18 | 1.06 | 47.35 | 53 | 1100 | 260 | 59 | 48 | – | –
Nc1ncnc2c1nc(Sc1cc3c(cc1Br)OCO3)n2CCC(N)C1CC1 (configuration not stated) | – | – | – | 0.4 | – | – | – | – | – | – | – | 75 | – | – | 80 | – | – | solubility [18]: > 100 µM
CC(C)N1CCC(CCn2c(Sc3cc4c(cc3Br)OCO4)nc3c(N)ncnc32)CC1 | – | – | – | – | – | – | – | – | – | – | – | – | 7250 | 2580 | 900 | 320 | – | Ratio IC50 (HCT-116 [19]): 2
Nc1ncnc2c1nc(Sc1cc3c(cc1Br)OCO3)n2CCC1CCN(C(=O)CO)CC1 | 18 | 25100 | 7780 | 57 | 1320 | 588 | 15 | 574 | 30 | 3 | 72.65 | 54 | 2000 | 380 | 110 | 60 | > 50 | –
C[C@@H](O)C(=O)N1CCC(CCn2c(Sc3cc4c(cc3Br)OCO4)nc3c(N)ncnc32)CC1 | 24 | 50300 | 8400 | 37 | 2410 | 1430 | 15 | 1650 | 36 | 1.32 | 25.22 | 58 | 3300 | 640 | 110 | 90 | > 50 | –
Nc1ncnc2c1nc(Sc1cc3c(cc1Br)OC(F)(F)O3)n2CCC1CCN(C=O)CC1 | – | – | – | – | – | – | – | – | – | – | – | 0 | – | – | > 5000 | – | – | logP [20]: 4.82
Nc1ncnc2c1nc(Sc1cc3c(cc1Br)OCO3)n2CCC1CCN(C=O)CC1 | 47 | 63900 | 10900 | 35 | 1810 | 354 | 60 | 1320 | 30 | 1.45 | 31.65 | 17 | 2800 | 430 | 150 | 70 | > 50 | logP [20]: 3.42
